# PubChem BioAssay AID504383 (The Scripps Research Institute Molecular Screening Center, 2011)
# The whole screen tested about 2,500 compounds, of which about 1,200 (48%) were called active. The set was probably picked from earlier hits. The list shows a part of the results. Values without a mark were called inactive.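 Rule for the calls: active = mean activation above the low control average plus 3 SD, as set in the primary screen (cut at about 12% in these data); inactive = the rest.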
# Target: Troponin I, cardiac muscle (Homo sapiens) + Troponin T, cardiac muscle (Homo sapiens) + Troponin C, slow skeletal and cardiac muscles (Homo sapiens) (UniProt P19429+P45379+P63316)
# Experiment: calcium sensitizers of cardiac thin filaments – biochemical, IANBD-TnC fluorescence, triplicate, confirmation (AID 504383);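 note: 0% = DMSO at 0.472 mM calcium and 100% = DMSO at 2.9 mM calcium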
# Settings: IANBD-labeled cardiac RTF, Ca2+ sensitivity fluorescence; at 7.2 µM; active compounds read high; scaled from EC20 to saturating calcium; tested at EC20 calcium, 0.472 mM
# Outline: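 Material: labelled regulated thin filaments; Reagent: 0.472 mM calcium; Incubation: 15 min compound incubation with filaments at 25 °C; Detection: filament fluorescence intensity; Evaluation: fluorescence increase normalised to calcium controls; Benchmarks: low control EC20 calcium, high control EC100 calcium.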
row,Compound,activation
1,CN(C)CCNc1ccc2ncn3c4ccc(O)cc4c(=O)c1c23,11.4%
2,CC(C)(C)C1(O)CC(C(F)(F)F)=NN1C(=O)CCCc1ccccc1 (stereo not given),3.64%
3,CCCN1CC=C2C(C#N)=C(N)C(C#N)(C#N)C(c3cc(OC)ccc3OC)C2C1 (stereo not given),2.79%
4,CC(=O)Nc1ccc(Nc2cc(N(C)C)c3nonc3c2[N+](=O)[O-])cc1,99.2% (active)
5,N#C/C(=C/c1ccc(N2CCCCCC2)o1)c1ccc(Cl)cc1,38.8% (active)
6,Cn1c(CCNC(=O)c2ccco2)nc2ccccc21,919% (active)
7,CCOCCCNC(=S)NCCCNc1nc2c(C)cc(C)cc2cc1C#N,7.25%
8,O=C(NCCc1ccccc1)C1CCN(c2ncccn2)CC1,2.88%
9,COc1ccc(NC(=O)c2cccc(-c3ccc(O)cc3)c2)cn1,2.76%
10,CC(C)(C)NC(=O)CSc1nnc(-c2ccccn2)n1-c1ccccc1,6.6%
11,CCN1C(=O)/C(=C/N2CCc3ccccc32)SC1=S,50% (active)
12,Cc1cc(/C=C2\SC(=S)N(Cc3ccco3)C2=O)c(C)n1-c1cccnc1,48.4% (active)
13,COc1cc([C@@H]2[C@H]3CN(C)CC=C3C(C#N)=C(N)C2(C#N)C#N)cc2c1OCO2,4.84%
14,Cc1ccc(-c2nn(-c3ccccc3)cc2/C=C2\SC(=S)N(CCCCCC(=O)O)C2=O)o1,23.1% (active)
15,CC(C)c1ccc(C2c3[nH]c4ccccc4c3C[C@H]3C(=O)N(c4ccccc4C(=O)N4CCC(C(=O)O)CC4)C(=O)N23)cc1 (stereo not given in full),12% (active)
16,CN1C(=O)NC(c2ccccc2[N+](=O)[O-])C2=C1CCCC2=O (stereo not given),14.6% (active)
17,COc1ccc(/C(O)=C2\C(=O)C(=O)N(Cc3ccco3)C2c2cc(OC)ccc2OC)cc1 (stereo not given),10.9%
18,Cc1ccc2[nH]cc(/C=C/c3cc[n+](C)cc3)c2c1,6.68%
19,CN1CCC/C1=C1/C(=O)N(c2ccccc2)N=C1NC(=O)Nc1cccc(Cl)c1,-1.33%
20,CC(C(=O)NNS(=O)(=O)c1cccc(C(F)(F)F)c1)n1nnc(N2CCOCC2)n1 (stereo not given),5.72%
21,CCN(CC)c1ccc(C=Nc2cc(C)ccc2C)c(O)c1,15.7% (active)
22,OCCN1CCN(CC(O)COc2ccc(C34CC5CC(CC(C5)C3)C4)cc2)CC1 (stereo not given),90.4% (active)
23,CCOc1ccc(NC(=O)C2CCN(S(=O)(=O)c3cccnc3)CC2)cc1,0.88%

row,Compound,activation
1,CCCCNc1nc(-c2ccccc2)nc(-n2ccnc2)n1,15.9% (active)
2,COC(=O)c1ccccc1-c1c2ccc(=N)cc-2oc2cc(N)ccc12,9.11%
3,O=S(=O)(O)c1nc2ccccc2n1Cc1ccccc1,51.8% (active)
4,CCOC(=O)C1=C(C)N=c2s/c(=C\c3ccc(OCC(=O)O)cc3)c(=O)n2C1c1ccc(Cl)cc1 (stereo not given),14.5% (active)
5,Cc1cc(/C=C2\NC(=S)N(C)C2=O)ccc1N1CCCC1,26.1% (active)
6,CCN1C(=S)SC(=O)C1=C1C=C(C)N(Cc2ccco2)C(C)=C1,8.86%
7,CN1C=CC2=C(C#N)C(N)C(C#N)(C#N)C(c3ccccc3)C2C1 (stereo not given),4.16%
8,COc1cccc(F)c1C(=O)NC(=O)Nc1ccc2nc(C)oc2c1,252% (active)
9,COc1ccc(CC(=O)NCc2csc(-c3cccs3)n2)cc1OC,5.67%
10,CSc1nnc(N(CCC#N)CCC#N)s1,35.1% (active)
11,CCc1ccc2c(c1)C(NC(C)=O)C(=O)N2CC (stereo not given),6.29%
12,COc1ccc(C2C(C(C)=O)=C(C)N=c3s/c(=C\c4cc(C)n(C)c4C)c(=O)n32)c(OC)c1 (stereo not given),15% (active)
13,O=C(O)c1cccc(-c2ccc(/C=N/Nc3ccc([N+](=O)[O-])cc3)o2)c1,12.7% (active)
14,O=C(Nc1ccc(Cl)cn1)C1COc2ccccc2O1 (stereo not given),54.7% (active)
15,CCCc1ccc(C(=O)NNc2cc(Cl)ccc2Cl)cc1,1.21%
16,COc1ccc2cc(CN(CC3CCCO3)C(=S)NCc3ccco3)c(=O)[nH]c2c1 (stereo not given),1.66%
17,COc1ccccc1C1=NOC(Cn2c(=O)c3c(ncn3C)n(C)c2=O)C1 (stereo not given),7.68%
18,CN(C)c1ccc(/C=C/C(=O)c2ccc3c(c2)OCO3)cc1,11%
19,Cc1ccccc1N(CC(N)=O)S(C)(=O)=O,4.33%
20,N#CC1(C#N)CC(C=O)=C(N)C1(C#N)CC(=O)c1ccc(F)cc1 (stereo not given),18.1% (active)
21,Cc1cc2oc3ccc(NCCCn4ccnc4)cc3c(=O)c2cc1C,1.5%
22,N#CC1CC(c2ccc([N+](=O)[O-])cc2)=NN1c1ccc([N+](=O)[O-])cc1 (stereo not given),6.69%
